Converted amounts (≈) assume the structure as drawn. *1 amine or outer side, *2 acyl side, *3 side chain or, on linkers, in order; H or OH if unused. Where a SMILES comes first, the peptide text is derived from it. [ ]: non-standard residue; d: D form. X1 = O=C([C@@H](CCCCNC1CCCC1)N[*:1])[*:2]; X2 = O=C([C@H](CCCCNC1CCCC1)N[*:1])[*:2]; d2Nal = N[C@H](Cc1ccc2ccccc2c1)C(=O)O Bounds are passed on as bounds.

Format in all cases: functional
For assay [1], the species on record is Rattus norvegicus. Kind of assay: Antiovulatory activity in rat was expressed as percentage of (10) rats blocked at 3 ug/mL. Also noted: unit: %. The method in brief: (§1)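 Standard antiovulatory assay in Sprague-Dawley rats; analogue given in a 40% propane-1,2-diol/0.9% saline vehicle.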
The species entered for assay [2] is Rattus norvegicus. Briefly: In vitro histamine releasing activity in rat peritoneal cells. The note with it: read-out: ED50 (the source's name). The method in brief: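 Peritoneal cells from male Sprague-Dawley rats exposed in vitro to each analogue in a standard histamine-release assay. ED50 for histamine release is reported in μg/mL as mean ± standard error.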

Assay [3] is filed under the species Rattus norvegicus. Briefly: Antiovulatory activity in rat was expressed as percentage of (9) rats blocked at 6 ug/mL. The procedure, abridged: as §1
For assay [4], the species on record is Rattus norvegicus. Briefly: Antiovulatory activity in rat was expressed as percentage of (8) rats blocked at 3 ug/mL. The method in brief:
as §1

For assay [5], the species on record is Rattus norvegicus. Briefly: Antiovulatory activity in rat was expressed as percentage of rats blocked at 1 ug/mL (number of rats). The method in brief: as §1
For assay [6], the species on record is Rattus norvegicus. Briefly: Antiovulatory activity in rat was expressed as percentage of (9) rats blocked at 3 ug/mL. The procedure, abridged: as §1

Take `CC(=O)N[C@H](Cc1ccc2ccccc2c1)C(=O)N[C@H](Cc1ccccc1)C(=O)N[C@H](Cc1ccccc1)C(=O)N[C@@H](CO)C(=O)N[C@@H](Cc1ccc(O)cc1)C(=O)N[C@H](CCCCNC1CCCC1)C(=O)N[C@@H](Cc1ccccc1)C(=O)N[C@@H](CCCCNC1CCCC1)C(=O)N1CCC[C@H]1C(=O)N[C@H](C)C(N)=O` (Ac-[d2Nal][dF][dF]SY[X1]F[X2]P[dA]-NH2): in the assay filed under Rattus norvegicus [1], the Antiovulatory activity was 70. The EC50 in the assay filed under Rattus norvegicus [2] came out at 6.1 µg/mL (≈ 4.04 µM).

As for `CCCC(CCC)NCCCC[C@H](NC(=O)[C@H](Cc1ccccc1)NC(=O)[C@@H](CCCCNC(CCC)CCC)NC(=O)[C@H](Cc1ccc(O)cc1)NC(=O)[C@H](CO)NC(=O)[C@@H](Cc1ccccc1)NC(=O)[C@@H](Cc1ccccc1)NC(=O)[C@@H](Cc1ccc2ccccc2c1)NC(C)=O)C(=O)N1CCC[C@H]1C(=O)N[C@H](C)C(N)=O`, the Antiovulatory activity is given as 0 in the assay filed under Rattus norvegicus [1] and 56 in the assay listed under Rattus norvegicus [3]. The EC50 in the assay listed under Rattus norvegicus [2] was determined as 21.9 µg/mL (≈ 14 µM).

`CC(=O)N[C@H](Cc1ccc2ccccc2c1)C(=O)N[C@H](Cc1ccccc1)C(=O)N[C@H](Cc1ccccc1)C(=O)N[C@@H](CO)C(=O)N[C@@H](Cc1ccc(O)cc1)C(=O)N[C@H](CCCCNC1CCCCC1)C(=O)N[C@@H](Cc1ccccc1)C(=O)N[C@@H](CCCCNC1CCCCC1)C(=O)N1CCC[C@H]1C(=O)N[C@H](C)C(N)=O`: the Antiovulatory activity in the assay filed under Rattus norvegicus [1] was 38. For the same compound, the EC50 in the assay filed under Rattus norvegicus [2] was found to be 5.86 µg/mL (≈ 3.81 µM).

In turn, `CC(=O)N[C@H](Cc1ccc2ccccc2c1)C(=O)N[C@H](Cc1ccccc1)C(=O)N[C@H](Cc1ccccc1)C(=O)N[C@@H](CO)C(=O)N[C@@H](Cc1ccc(O)cc1)C(=O)N[C@H](CCCN=C(N)N)C(=O)N[C@@H](Cc1ccccc1)C(=O)N[C@@H](CCCCNCc1ccc(C)cc1)C(=O)N1CCC[C@H]1C(=O)N[C@H](C)C(=O)O` displayed an Antiovulatory activity in the assay filed under Rattus norvegicus [1] of 10. Further, the EC50 in the assay filed under Rattus norvegicus [2] came to 33 µg/mL (≈ 21.9 µM).

Consider `CCCC(CCC)NCCCC[C@H](NC(=O)[C@H](Cc1ccccc1)NC(=O)[C@@H](CCCN=C(N)N)NC(=O)[C@H](Cc1ccc(O)cc1)NC(=O)[C@H](CO)NC(=O)[C@@H](Cc1ccccc1)NC(=O)[C@@H](Cc1ccccc1)NC(=O)[C@@H](Cc1ccc2ccccc2c1)NC(C)=O)C(=O)N1CCC[C@H]1C(=O)N[C@H](C)C(=O)O`, for which the Antiovulatory activity in the assay listed under Rattus norvegicus [4] is 0. Also, the EC50 in the assay filed under Rattus norvegicus [2] worked out at 4.6 µg/mL (≈ 3.07 µM).

Regarding `CC(=O)N[C@H](Cc1ccc2ccccc2c1)C(=O)N[C@H](Cc1ccccc1)C(=O)N[C@H](Cc1ccccc1)C(=O)N[C@@H](CO)C(=O)N[C@@H](Cc1ccc(O)cc1)C(=O)N[C@H](CCCN=C(N)N)C(=O)N[C@@H](Cc1ccccc1)C(=O)N[C@@H](CCCCNCC(C)(C)C)C(=O)N1CCC[C@H]1C(=O)N[C@H](C)C(=O)O`, the Antiovulatory activity in the assay listed under Rattus norvegicus [5] was 50; in the assay filed under Rattus norvegicus [6], 89. Moreover, in the assay filed under Rattus norvegicus [2], the EC50 worked out at 4.68 µg/mL (≈ 3.18 µM).

As to `CC(=O)N[C@H](Cc1ccc2ccccc2c1)C(=O)N[C@H](Cc1ccccc1)C(=O)N[C@H](Cc1ccccc1)C(=O)N[C@@H](CO)C(=O)N[C@@H](Cc1ccc(O)cc1)C(=O)N[C@H](CCCN=C(N)N)C(=O)N[C@@H](Cc1ccccc1)C(=O)N[C@@H](CCCCNCc1c(C)cc(C)cc1C)C(=O)N1CCC[C@H]1C(=O)N[C@H](C)C(=O)O`, the Antiovulatory activity in the assay filed under Rattus norvegicus [1] turned out to be 10. The EC50 in the assay listed under Rattus norvegicus [2] turned out to be 4.73 µg/mL (≈ 3.08 µM).

In turn, `CCCCC(CCCC)NCCCC[C@H](NC(=O)[C@H](Cc1ccccc1)NC(=O)[C@@H](CCCCNC(CCCC)CCCC)NC(=O)[C@H](Cc1ccc(O)cc1)NC(=O)[C@H](CO)NC(=O)[C@@H](Cc1ccccc1)NC(=O)[C@@H](Cc1ccccc1)NC(=O)[C@@H](Cc1ccc2ccccc2c1)NC(C)=O)C(=O)N1CCC[C@H]1C(=O)N[C@H](C)C(N)=O` showed an Antiovulatory activity in the assay listed under Rattus norvegicus [3] of 0. Further, the EC50 in the assay filed under Rattus norvegicus [2] was more than 300 µg/mL.

Consider `CC(=O)N[C@H](Cc1ccc2ccccc2c1)C(=O)N[C@H](Cc1ccccc1)C(=O)N[C@H](Cc1ccccc1)C(=O)N[C@@H](CO)C(=O)N[C@@H](Cc1ccc(O)cc1)C(=O)N[C@H](CCCCNC(C)C)C(=O)N[C@@H](Cc1ccccc1)C(=O)N[C@@H](CCCCNC(C)C)C(=O)N1CCC[C@H]1C(=O)N[C@H](C)C(N)=O`, for which the Antiovulatory activity in the assay filed under Rattus norvegicus [6] is given as 89. Moreover, the EC50 in the assay filed under Rattus norvegicus [2] turned out to be 6.48 µg/mL (≈ 4.45 µM).

The record behind these values is ChEMBL document CHEMBL1123876, “Effect of reductive alkylation of lysine in positions 6 and/or 8 on the histamine-releasing activity of luteinizing hormone-releasing hormone antagonists” (1987).
